Converted amounts (≈) assume the structure as drawn.
What was measured:
[1] = system: Staphylococcus aureus; experiment: Antibacterial activity against Staphylococcus aureus ATCC 25923 assessed as growth inhibition incubated for 18 hrs by broth dilution method; type: functional; conditions: ATCC 25923, 18 h
Method in brief: (§1)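 Broth microdilution following CA-SFM recommendations. Inoculum was 10^5 CFU in Mueller-Hinton broth with two-fold serial drug dilutions. Plates were incubated 18 h at 37 °C. MIC was the lowest concentration giving complete inhibition of visible growth. Values are means, n = 3.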

[2] = system: Staphylococcus intermedius; experiment: Antibacterial activity against Staphylococcus intermedius 1051997 assessed as growth inhibition incubated for 18 hrs by broth dilution method; type: functional; conditions: Staphylococcus intermedius, 1051997, 18 h; method in brief: as §1
[3] = system: Pseudomonas aeruginosa; experiment: Antibacterial activity against Pseudomonas aeruginosa ATCC 27853 assessed as growth inhibition incubated for 18 hrs by broth dilution method; type: functional; conditions: ATCC 27853, 18 h; method in brief: as §1
[4] = system: Escherichia coli; experiment: Antibacterial activity against Escherichia coli ATCC 25922 assessed as growth inhibition incubated for 18 hrs by broth dilution method; type: functional; conditions: ATCC 25922, 18 h; method in brief: as §1
[5] = system: Klebsiella pneumoniae; experiment: Antibacterial activity against Klebsiella pneumoniae ATCC 700603 assessed as growth inhibition incubated for 18 hrs by resazurin dye based assay; type: functional; conditions: Klebsiella pneumoniae, 700603, 18 h
Method in brief: (§2)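 Overnight cultures were diluted 40-fold in MHB and grown 1.5–2 h at 37 °C to mid-log phase. Cells were added at 5×10^5 CFU/mL final to two-fold compound dilutions (0.008–32 μg/mL final), in duplicate, for 18 h at 37 °C. Resazurin (0.001% final) was added for 2 h and MIC read by eye. Means, n = 2.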

[6] = system: Acinetobacter baumannii; experiment: Antibacterial activity against Acinetobacter baumannii ATCC 19606 assessed as growth inhibition incubated for 18 hrs by resazurin dye based assay; type: functional; conditions: ATCC 19606 = CIP 70.34 = JCM 6841, 18 h; method in brief: as §2
[7] = system: Candida albicans; experiment: Antifungal activity against Candida albicans ATCC 90028 assessed as growth inhibition incubated for 36 hrs by resazurin dye based assay; type: functional; conditions: ATCC 90028, 36 h
Method in brief: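 Yeast was grown 3 days on YPD agar at 30 °C. Colonies were suspended and diluted in YNB broth to 2.5×10^3 CFU/mL, then added to two-fold compound dilutions (0.008–32 μg/mL final), in duplicate. Plates stood 36 h at 35 °C without shaking. Means, n = 2.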

[8] = system: Cryptococcus neoformans; experiment: Antifungal activity against Cryptococcus neoformans ATCC 208821 assessed as growth inhibition incubated for 36 hrs by resazurin dye based assay; type: functional; conditions: ATCC 208821, 36 h
Method in brief: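 Cryptococcus was grown 3 days on YPD agar at 30 °C, suspended, and diluted in YNB broth to 2.5×10^3 CFU/mL. Cells were exposed to 0.008–32 μg/mL compound (final), in duplicate, for 36 h at 35 °C without shaking. Resazurin (0.006% final) was added for a further 3 h. MIC was read from absorbance at OD570–600. Means, n = 2.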

[9] = system: Pseudomonas aeruginosa; experiment: Potentiation of doxycycline-induced antibacterial activity against Pseudomonas aeruginosa ATCC 27853 assessed as concentration required to restore 2 ug/ml doxycycline activity measured after 18 hrs; type: functional
Method in brief: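 Inoculum was 5×10^5 CFU in MHB with two-fold serial dilutions of adjuvant plus fixed doxycycline at 2 μg/mL. […] Repeated independently in triplicate.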

[10] = system: L6; experiment: Cytotoxicity against rat L6 cells measured after 72 hrs by alamar blue assay; type: cell-based; conditions: L6, 72 h
Method in brief: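 Rat L6 myoblasts, 4×10^4/well in RPMI 1640 with L-glutamine and 10% FBS, received seven 3-fold dilutions (90 to 0.123 μg/mL) for 72 h. Alamar Blue was added for 2 h and fluorescence read at ex 536/em 588 nm. Podophyllotoxin served as reference. Means, n = 2.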

[11] = Cytotoxicity against human HEK293 cells measured after 20 hrs by resazurin dye based fluorescence assay; type: cell-based
Method in brief: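 HEK293 cells, 5,000/well in DMEM with 10% FBS, were exposed to compound for 20 h at 37 °C, 5% CO2. Resazurin (100 μM final) was added for 3 h, then fluorescence read at ex 560/em 590. Signal was normalised to tamoxifen (74 μg/mL, 0%) and untreated growth (100%), and CC50 came from dose-response fitting. Top dose 32 μg/mL. Means, n = 2.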

[12] = Hemolytic activity against Sprague-Dawley rat RBC assessed as release of hemoglobin at 50 uM incubated for 1 hr relative to control; type: ADME, cell-based, Erythrocyte; conditions: red blood cells (erythrocytes), read-out: Activity
Method in brief: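 Fresh Sprague-Dawley rat erythrocytes were washed in saline and resuspended at 2% v/v. Cells were incubated with compound in DMSO/PBS for 1 h at 37 °C, then centrifuged at 200 g, and supernatant absorbance read at 540 nm. Results were normalised to DMSO/PBS (0%) and 0.1% Triton X-100 (100%). Single-point testing used 50 μM; HC50 came from 10-point curves. Means of three experiments.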

Compound	MIC [1] [µM]	MIC [2] [µM]	MIC [3] [µM]	MIC [4] [µM]	MIC [5] [µM]	MIC [6] [µM]	MIC [7]	MIC [8]	Activity [9] [µM]	IC50 [10] [µM]	CC50 at 20 h [11] [µM]	hemolysis at 1 h, 50 µM [12] [%]
Cc1cccc2c(C(=O)C(=O)NCCCNCCCCNCCCNC(=O)C(=O)c3c[nH]c4c(C)cccc34)c[nH]c12.O=C(O)C(F)(F)F.O=C(O)C(F)(F)F	25	12.5	> 200	> 200	> 40	> 40	> 40 µM	10 µM	6.25	59.6	> 40	0.1
COc1cc([C@@H]2c3cc4c(cc3[C@H](O)[C@H]3COC(=O)[C@H]23)OCO4)cc(OC)c1OC [PODOFILOX]										0.018		
O=C(NCCCNCCCCNCCCNC(=O)C(=O)c1c[nH]c2cc(C(F)(F)F)ccc12)C(=O)c1c[nH]c2cc(C(F)(F)F)ccc12.O=C(O)C(F)(F)F.O=C(O)C(F)(F)F	50	50	200	100	35.2	> 35.2	35.2 µM	4.4 µM	100	31.4	3.36	3.2
CN[C@@H]1[C@H](O[C@H]2[C@H](O[C@H]3[C@H](O)[C@@H](O)[C@H](N=C(N)N)[C@@H](O)[C@@H]3N=C(N)N)O[C@@H](C)[C@]2(O)C=O)O[C@@H](CO)[C@H](O)[C@H]1O [STREPTOMYCIN]	21.5 (≈ 12.5 µg/mL)	10.7 (≈ 6.22 µg/mL)	21.5 (≈ 12.5 µg/mL)	21.5 (≈ 12.5 µg/mL)								
O=C(NCCCNCCCCNCCCNC(=O)C(=O)c1c[nH]c2cc(F)ccc12)C(=O)c1c[nH]c2cc(F)ccc12.O=C(O)C(F)(F)F.O=C(O)C(F)(F)F	100	> 200	> 200	> 200	> 39.6	> 39.6	> 39.6 µM	19.8 µM	25	69.1	12.5	0.3
O=C(NCCCNCCCCNCCCNC(=O)C(=O)c1c[nH]c2ccc(Cl)cc12)C(=O)c1c[nH]c2ccc(Cl)cc12.O=C(O)C(F)(F)F.O=C(O)C(F)(F)F	> 200		> 100	> 200	> 38	> 38	38 µM	> 38 µM	14.9	19.8	4.73	0
OC(Cn1cncn1)(Cn1cncn1)c1ccc(F)cc1F [FLUCONAZOLE]							0.125 µg/mL	8 µg/mL				
COC(=O)c1ccc2c(C(=O)C(=O)NCCCNCCCCNCCCNC(=O)C(=O)c3c[nH]c4cc(C(=O)OC)ccc34)c[nH]c2c1.O=C(O)C(F)(F)F.O=C(O)C(F)(F)F	> 200	12.5	> 200	> 200	> 36	> 36	> 36 µM	9 µM	25	63.6	> 36	0.6
N#Cc1ccc2c(C(=O)C(=O)NCCCNCCCCNCCCNC(=O)C(=O)c3c[nH]c4cc(C#N)ccc34)c[nH]c2c1.O=C(O)C(F)(F)F.O=C(O)C(F)(F)F	100	25	> 200	200	> 38.9	> 38.9	> 38.9 µM	38.9 µM	50	46.9	> 38.9	0
